Results from publication PMC2232892 (The Journal of General Physiology, 2000).
Where two headings read alike, the source gives them in different places.

Tests used:
[1] = molecular target: T1, Shaker B, ShB Δ6-46 (Drosophila melanogaster, UniProt P08510, DEL6-46); assay type: cell-based; details: for Kd: read-out: apparent Kd for external TEA block
Summary of the method: (§1)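 Oocytes were defolliculated for 60–90 min with 2 mg/ml collagenase in Ca-free OR-2, injected with channel RNA, and held at 18°C in ND-96 with penicillin/streptomycin. Inside-out or outside-out macropatches were recorded 1–5 d later at 20–22°C, filtered at 5 kHz. External solution (mM): 5 KCl, 135 NMDG-Cl, 2 CaCl2, 2 MgCl2, 10 HEPES, pH 7.2. Internal solution: 110 KCl, 25 KOH, 10 EGTA, 10 HEPES, pH 7.2.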

[2] = molecular target: T2, T449Y Shaker channels (Drosophila melanogaster, UniProt P08510, DEL6-46/T449Y); assay type: cell-based
Summary of the method: as §1

[3] = molecular target: T1, Shaker B, ShB Δ6-46; details: wild-type Shaker channels; ref Heginbotham and MacKinnon 1992; Newland et al. 1992; cited from earlier work
[4] = molecular target: T2, T449Y Shaker channels; details: ref Heginbotham and MacKinnon 1992; cited from earlier work
[5] = system: RBK1 (rKv1.1) channels; details: ref Newland et al. 1992; cited from earlier work

**Q.** For `CC[N+](CC)(CC)CC` [TEA, tetraethylammonium], which “interaction parameter Q (external TEA antagonism of internal TEA block)” value ([1]; K+ solutions, 0-100 mM external TEA, Ko = 17 mM, 0 mV) is on record?
**A.** 4.6

**Q.** And the “interaction parameter Q (external vs internal TEA)” value ([1]; Rb+ solutions)?
**A.** 1

**Q.** What about the Kd ([1]; 20 mM internal K+ and 50 mM internal Na+) of the same molecule?
**A.** 7.5 ± 0.85 mM

**Q.** And the Kd ([1]; 50 mM internal K+ (data not shown))?
**A.** 17.6 ± 2.7 mM

**Q.** What about the Kd ([1]; 115 mM internal Na+ (20 mM K+)) of the same molecule?
**A.** 7.6 ± 1.2 mM

**Q.** What about the “interaction parameter Q (external vs internal TEA)” value ([2]; K+ solutions) of the same molecule?
**A.** 5.2

**Q.** What about the “current blocked by 2 mM internal TEA” value ([2]; absence of external TEA) of the same molecule?
**A.** 77 ± 0.4%

**Q.** What about the “current blocked by 2 mM internal TEA” value ([2]; presence of 1 mM external TEA) of the same molecule?
**A.** 64 ± 7%

**Q.** What about the “δ (electrical distance of external block)” value [3] of the same molecule?
**A.** ~0.15

**Q.** And the “electrical distance of external block” value [4]?
**A.** 0.04

**Q.** What about the “interaction parameter Q (external vs internal TEA)” value [5] of the same molecule?
**A.** 5.3

**Q.** What does the source list for `CC[N+](CC)(CC)CCOc1cccc(OCC[N+](CC)(CC)CC)c1OCC[N+](CC)(CC)CC` [gallamine, Gallamine triethiode]?
**A.** apparent zδ (voltage dependence of block, Woodhull equation) ([1]; 0.25 mM external gallamine, wild-type channels): 0.28; interaction parameter Q (external gallamine antagonism of internal TEA block) ([1]; K+ solutions, several external gallamine concentrations): 2; block by 0.25 mM external gallamine compared with wild-type channels ([2]; same concentration as on wild-type, reduced voltage sensitivity): considerably more effective
